Measured values: ChEMBL document CHEMBL5036324 (J Med Chem, 2021)
The source made the active and inactive calls. The rule behind the calls is not given here.

What was measured:
CT26 [1] = assay: Antitumor immunity against mouse CT26 cells implanted in BALB/c mouse assessed as increase in infiltration of CD8+ T cytotoxic lymphocytes at 25 ug, ip administered once a week with anti-PD-1 antibody for 23 days by flow cytometry analysis; format: functional, organism-based; conditions: dose 25.0 µg, time 23.0 day
How it was run: (§1)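 CT26-bearing BALB/c mice (n = 5) were treated ip once weekly with agonist, alone or with anti-PD-1 (200 μg, twice weekly). Tumours were harvested 23 days after implantation, enzymatically and mechanically dissociated into single cells, and stained for surface markers plus intracellular FoxP3 after fixation/permeabilisation. Cells were gated within CD45⁺ for CD11c⁺ DCs, CD11b⁺F4/80⁺MHCII⁺ (M1), CD206⁺ (M2), CD3/CD4/CD8, and CD4⁺CD25⁺FoxP3⁺ Treg, then analysed by flow cytometry.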

CT26 [2] = assay: Antitumor immunity against mouse CT26 cells implanted in BALB/c mouse assessed as increase in infiltration of CD4+ TH1 cells at 25 ug, ip administered once a week with anti-PD-1 antibody for 23 days by flow cytometry analysis; format: functional, organism-based; conditions: dose 25.0 µg, time 23.0 day; how it was run: as §1
[3] = Acute toxicity in BALB/c mouse assessed as mortality at 120 mg/kg, ip administered as single dose; format: organism-based; conditions: in vivo
[4] = Acute toxicity in BALB/c mouse assessed as mild diarrhea at 15 to 80 mg/kg, ip administered as single dose; format: organism-based; conditions: in vivo, dose 15-80 mg/kg
[5] = biological target: T1, TLR7 and TLR8 (Homo sapiens) (UniProt Q9NYK1+Q9NR97); assay: Agonist activity at human TLR7/8 expressed in human PBMC cells assessed as induction of MCP-1 production by measuring concentration required to induce maximal response incubated for 12 hrs by multiplexed immunoassay; format: cell-based; conditions: filed as agonist
How it was run: (§2)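 Healthy-volunteer PBMCs from a single donor were isolated by Ficoll−Hypaque gradient and plated at 2.0 × 10⁶ cells/mL. They were stimulated for 12 h with escalating compound concentrations. Supernatants were assayed in duplicate on a 41-analyte magnetic bead cytokine/chemokine panel read by Luminex. EC_max is the concentration giving maximal cytokine induction.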

[6] = biological target: T1, TLR7 and TLR8 (Homo sapiens); assay: Agonist activity at human TLR7/8 expressed in human PBMC cells assessed as induction of IL-6 production by measuring concentration required to induce maximal response incubated for 12 hrs by multiplexed immunoassay; format: cell-based; conditions: filed as agonist; how it was run: as §2
CT26 [7] = assay: Antitumor activity against mouse CT26 cells implanted in BALB/c mouse assessed as reduction in tumor volume at 25 ug, ip administered once a week in presence of anti-PD-1 antibodies and measured every 3 days for 23 days; format: functional, organism-based; conditions: dose 25.0 µg, time 23.0 day
How it was run: (§3)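 Subcutaneous CT26 tumours were grown in BALB/c mice, with cells cultured in DMEM/10% FBS. At a mean tumour size of 100 mm³, mice were randomised (n = 5/group). Agonist was given ip once weekly; anti-PD-1 or IgG isotype was given ip at 200 μg twice weekly. Tumour volume (V = 1/2ab²) was measured every 3 days. Mice were euthanised at 2000 mm³.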

[8] = Toxicity in BALB/c mouse implanted with mouse CT26 cells assessed as decrease in body weight at 25 ug, ip administered once a week in presence of anti-PD-1 antibodies for 23 days; format: organism-based; conditions: in vivo, 552 h, dose 25 µg, time 23 day
How it was run: (§4)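 CT26 subcutaneous tumor-bearing BALB/c mice (n = 5) were treated from 100 mm³ tumor volume. TLR7/8 agonist was given ip once weekly, alone or with anti-PD-1 antibody (200 μg ip, twice weekly). Body weight was tracked over the treatment period and reported as mean ± SEM.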

[9] = Acute toxicity in BALB/c mouse assessed as white discharge from eyes at 15 to 80 mg/kg, ip administered as single dose measured after 24 hrs; format: organism-based; conditions: in vivo, dose 15-80 mg/kg
[10] = biological target: T1, TLR7 and TLR8 (Homo sapiens); assay: Agonist activity at human TLR7/8 expressed in human PBMC cells assessed as induction of VEGF secretion incubated for 12 hrs by multiplexed immunoassay; format: cell-based; conditions: filed as agonist; how it was run: as §2
[11] = biological target: T1, TLR7 and TLR8 (Homo sapiens); assay: Agonist activity at human TLR7/8 expressed in human PBMC cells assessed as induction of IL-10 production by measuring concentration required to induce maximal response incubated for 12 hrs by multiplexed immunoassay; format: cell-based; conditions: filed as agonist; how it was run: as §2
[12] = Acute toxicity in BALB/c mouse assessed as body weight regain at 60 mg/kg, ip administered as single dose measured after 3 days; format: organism-based; conditions: in vivo, 72 h, time 3 day
[13] = biological target: T1, TLR7 and TLR8 (Homo sapiens); assay: Agonist activity at human TLR7/8 expressed in human PBMC cells assessed as induction of G-CSF production by measuring concentration required to induce maximal response incubated for 12 hrs by multiplexed immunoassay; format: cell-based; conditions: filed as agonist; how it was run: as §2
CT26 [14] = assay: Antitumor immunity against mouse CT26 cells implanted in BALB/c mouse assessed as increase in Teff/Treg ratio at 25 ug, ip administered once a week with anti-PD-1 antibody for 23 days by flow cytometry analysis; format: functional, organism-based; conditions: dose 25.0 µg, time 23.0 day; how it was run: as §1
CT26 [15] = assay: Antitumor immunity against mouse CT26 cells implanted in BALB/c mouse assessed as increase in infiltration of CD4+ TH1 cells at 25 ug, ip administered once a week for 23 days by flow cytometry analysis; format: functional, organism-based; conditions: dose 25.0 µg, time 23.0 day; how it was run: as §1
[16] = Acute toxicity in BALB/c mouse assessed as mild diarrhea at 15 to 80 mg/kg, ip administered as single dose measured after 24 hrs; format: organism-based; conditions: in vivo, dose 15-80 mg/kg
[17] = biological target: T1, TLR7 and TLR8 (Homo sapiens); assay: Agonist activity at human TLR7/8 expressed in human PBMC cells assessed as induction of MIP-1alpha production by measuring concentration required to induce maximal response incubated for 12 hrs by multiplexed immunoassay; format: cell-based; conditions: filed as agonist; how it was run: as §2
CT26 [18] = assay: Antitumor immunity against mouse CT26 cells implanted in BALB/c mouse assessed as increase in Teff/Treg ratio at 25 ug, ip administered once a week for 23 days by flow cytometry analysis; format: functional, organism-based; conditions: dose 25.0 µg, time 23.0 day; how it was run: as §1
[19] = Toxicity in BALB/c mouse implanted with mouse CT26 cells assessed as decrease in body weight at 25 ug, ip administered once a week for 23 days; format: organism-based; conditions: in vivo, 552 h, dose 25 µg, time 23 day; how it was run: as §4
[20] = biological target: T1, TLR7 and TLR8 (Homo sapiens); assay: Agonist activity at human TLR7/8 expressed in human PBMC cells assessed as induction of TNFalpha production by measuring concentration required to induce maximal response incubated for 12 hrs by multiplexed immunoassay; format: cell-based; conditions: filed as agonist; how it was run: as §2
CT26 [21] = assay: Antitumor activity against mouse CT26 cells implanted in BALB/c mouse assessed as tumor growth delay at 25 ug, ip administered once per week and measured every 3 days for 23 days; format: functional, organism-based; conditions: dose 25.0 µg, time 23.0 day; how it was run: as §3
[22] = biological target: T1, TLR7 and TLR8 (Homo sapiens); assay: Agonist activity at human TLR7/8 expressed in human PBMC cells assessed as induction of IP-10 production by measuring concentration required to induce maximal response incubated for 12 hrs by multiplexed immunoassay; format: cell-based; conditions: filed as agonist; how it was run: as §2
[23] = Acute toxicity in BALB/c mouse assessed as body weight loss at 60 mg/kg, ip administered as single dose relative to control; format: organism-based; conditions: in vivo
[24] = biological target: T1, TLR7 and TLR8 (Homo sapiens); assay: Agonist activity at human TLR7/8 expressed in human PBMC cells assessed as induction of IL-8 production by measuring concentration required to induce maximal response incubated for 12 hrs by multiplexed immunoassay; format: cell-based; conditions: filed as agonist; how it was run: as §2
[25] = biological target: T1, TLR7 and TLR8 (Homo sapiens); assay: Agonist activity at human TLR7/8 expressed in human PBMC cells assessed as induction of IL-12p40 production by measuring concentration required to induce maximal response incubated for 12 hrs by multiplexed immunoassay; format: cell-based; conditions: filed as agonist; how it was run: as §2
[26] = Acute toxicity in BALB/c mouse assessed as maximum tolerated dose; conditions: in vivo
[27] = biological target: T1, TLR7 and TLR8 (Homo sapiens); assay: Agonist activity at human TLR7/8 expressed in human PBMC cells assessed as induction of INF-gamma production by measuring concentration required to induce maximal response incubated for 12 hrs by multiplexed immunoassay; format: cell-based; conditions: filed as agonist; how it was run: as §2
CT26 [28] = assay: Antitumor immunity against mouse CT26 cells implanted in BALB/c mouse assessed as increase in infiltration of CD8+ T cytotoxic lymphocytes at 25 ug, ip administered once a week for 23 days by flow cytometry analysis; format: functional, organism-based; conditions: dose 25.0 µg, time 23.0 day; how it was run: as §1
[29] = Acute toxicity in BALB/c mouse assessed as white discharge from eyes at 15 to 80 mg/kg, ip administered as single dose; format: organism-based; conditions: in vivo, dose 15-80 mg/kg
[30] = Subacute toxicity in BALB/c mouse assessed as body weight loss at 1.12 g, ip administered as single dose; format: organism-based; conditions: in vivo
How it was run: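 Subacute study in BALB/c mice, with treated and control groups. Body weight was recorded every day. Spleens were weighed and photographed, and tissues were examined by H&E staining.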

[31] = Acute toxicity in BALB/c mouse assessed as decrease in locomotor activity at 15 to 80 mg/kg, ip administered as single dose measured after 24 hrs; format: organism-based; conditions: in vivo, dose 15-80 mg/kg
[32] = Subacute toxicity in BALB/c mouse assessed as splenomegaly at 15 mg/kg, ip administered as single dose; format: organism-based; conditions: in vivo
How it was run: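 Subacute toxicity study in BALB/c mice given ip TLR7/8 agonist. Spleens from treated and control groups were weighed and photographed. Body weight was recorded every day.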

[33] = Acute toxicity in BALB/c mouse assessed as decrease in locomotor activity at 15 to 80 mg/kg, ip administered as single dose; format: organism-based; conditions: in vivo, dose 15-80 mg/kg
[34] = biological target: T1, TLR7 and TLR8 (Homo sapiens); assay: Agonist activity at human TLR7/8 expressed in human PBMC cells assessed as induction of IL-1beta production by measuring concentration required to induce maximal response incubated for 12 hrs by multiplexed immunoassay; format: cell-based; conditions: filed as agonist; how it was run: as §2

In the case of `CCOCc1nc2c(N)nc3ccccc3c2n1CC(C)(C)O` [RESIQUIMOD], the Activity (CT26 [1]) is reported as “Active”, the Activity (CT26 [2]) is reported as “Active” and the Activity [3] is reported as “Toxic”. The Activity [4] was “Toxic”, the ECmax [5] was 2 µg/mL and the ECmax [6] was 2 µg/mL. For the same compound, the Activity (CT26 [7]) was “Active”, the Activity [8] was “Non-Toxic” and the Activity [9] was “Non-Toxic”. For the same compound, the Activity [10] was “Active”, the ECmax [11] was 2 µg/mL and the Activity [12] was “Non-Toxic”. For the same compound, the ECmax [13] was 2 µg/mL, the Activity (CT26 [14]) was “Active” and the Activity (CT26 [15]) was “Active”. For the same compound, the Activity [16] was “Non-Toxic”, the ECmax [17] was 2 µg/mL and the Activity (CT26 [18]) was “Active”. The Activity [19] was “Non-Toxic”, the ECmax [20] was 2 µg/mL and the Activity (CT26 [21]) was “Active”. For the same compound, the ECmax [22] was 2 µg/mL, the Activity [23] was 8.7% and the ECmax [24] was 2 µg/mL. It also gave an ECmax [25] of 2 µg/mL, an MTD [26] of 80 mg/kg and an ECmax [27] of 2 µg/mL. For the same compound, the Activity (CT26 [28]) was “Active”, the Activity [29] was “Toxic” and the Activity [30] was “Toxic”. For the same compound, the Activity [31] was “Non-Toxic”, the Activity [32] was “Toxic” and the Activity [33] was “Toxic”. It also gave an ECmax [34] of 2 µg/mL.
